Data taken from ChEMBL document CHEMBL1629494, “New amino acid esters of salicylanilides active against MDR-TB and other microbes” (Eur J Med Chem, 2010).
Converted amounts (≈) assume the structure as drawn.

Assays:
[1] = test system: Mycobacterium tuberculosis; test: Antimycobacterial activity against Mycobacterium tuberculosis H37Rv 331/88 after 21 days by micromethod; assay type: functional; conditions: H37Rv 331/88, 504 h
How it was run: (§1)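 Micromethod in Sula semisynthetic medium, with compounds added as DMSO solutions at 1000, 500, 250, 125, 62, 32, 16, 8, 4, 2, 1, 0.5, 0.25. Inoculum dilutions: H37Rv 10^-3; M. avium 330/88 10^-5; M. kansasii 235/80 10^-4; M. kansasii 6509/96 10^-5. Incubated at 37 °C, read at 14 and 21 days, and at 7 days for M. kansasii. MIC was the lowest concentration inhibiting growth.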

[2] = test system: Candida albicans; test: Antifungal activity against Candida albicans ATCC 44859 after 24 hrs by broth microdilution method; assay type: functional; conditions: ATCC 44859, 24 h
[3] = test system: Staphylococcus aureus; test: Antibacterial activity against Staphylococcus aureus CCM 4516/08 after 24 hrs by broth microdilution method; assay type: functional; conditions: CCM 4516/08, 24 h
How it was run: (§2)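 Broth microdilution following […], with twofold compound dilutions in Mueller-Hinton bouillon. Incubated 24 and 48 h at 35 °C in the dark in a humid atmosphere. MIC (IC80) was taken as ≥80% growth reduction versus control, read visually and photometrically.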

[4] = test system: Klebsiella pneumoniae; test: Antibacterial activity against Klebsiella pneumoniae D11750/08 after 24 hrs by broth microdilution method; assay type: functional; conditions: D11750/08, 24 h; how it was run: as §2
[5] = test system: Nakaseomyces glabratus; test: Antifungal activity against Candida glabrata 20/I after 48 hrs by broth microdilution method; assay type: functional
[6] = test system: Pichia kudriavzevii; test: Antifungal activity against Candida krusei E28 after 48 hrs by broth microdilution method; assay type: functional; conditions: E28, 48 h
[7] = test system: PBMC; test: Cytotoxicity against human PBMC after 24 hrs by MTT assay; assay type: cell-based
How it was run: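 Human peripheral blood mononuclear cells in RPMI-1640 with 10% fetal calf serum, 2 mM L-glutamine and gentamicin, 37 °C, 5% CO2. Seeded at 1.5–2.0 × 10⁵ cells/well. After 24 h, treated overnight in serum-free medium. Viability by MTT (2 mg/mL, 4 h); formazan dissolved in DMSO; OD540 minus OD620. Cytotoxicity % = [1 − OD treated/OD control] × 100; IC50 from dose-response curves. Four parallels, two independent experiments.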

[8] = test system: Staphylococcus epidermidis; test: Antibacterial activity against Staphylococcus epidermidis H6966/08 after 24 hrs by broth microdilution method; assay type: functional; conditions: H6966/08, 24 h; how it was run: as §2
[9] = test system: Mycobacterium kansasii; test: Antimycobacterial activity against Mycobacterium kansasii 6509/96 after 14 days by micromethod; assay type: functional; conditions: 6509/96, 336 h; how it was run: as §1
[10] = test system: Enterococcus sp.; test: Antibacterial activity against Enterococcus sp. J14365/08 after 48 hrs by broth microdilution method; assay type: functional; conditions: J14365/08, 48 h; how it was run: as §2
[11] = Lipophilicity, log P of the compound; assay type: physicochemical; conditions: octanol/water
[12] = test system: Lichtheimia corymbifera; test: Antifungal activity against Absidia corymbifera 272 after 48 hrs by broth microdilution method; assay type: functional; conditions: Lichtheimia corymbifera, 272, 48 h
[13] = test system: Mycobacterium kansasii; test: Antimycobacterial activity against Mycobacterium kansasii; assay type: functional
[14] = test system: Candida tropicalis; test: Antifungal activity against Candida tropicalis 156 after 24 hrs by broth microdilution method; assay type: functional; conditions: Candida tropicalis, 156, 24 h
[15] = test system: Candida tropicalis; test: Antifungal activity against Candida tropicalis 156 after 48 hrs by broth microdilution method; assay type: functional; conditions: Candida tropicalis, 156, 48 h
[16] = test system: Mycobacterium tuberculosis; test: Antimycobacterial activity against drug-sensitive Mycobacterium tuberculosis; assay type: functional
[17] = test system: Candida albicans; test: Antifungal activity against Candida albicans ATCC 44859 after 48 hrs by broth microdilution method; assay type: functional; conditions: ATCC 44859, 48 h
[18] = test system: Mycobacterium avium; test: Antimycobacterial activity against multidrug-resistant Mycobacterium avium 330/88 after 21 days by micromethod; assay type: functional; conditions: 330/88, 504 h; how it was run: as §1
[19] = test system: Mycobacterium kansasii; test: Antimycobacterial activity against Mycobacterium kansasii 235/80 after 21 days by micromethod; assay type: functional; conditions: 235/80, 504 h; how it was run: as §1
[20] = test system: Trichosporon beigelii; test: Antifungal activity against Trichosporon beigelii 1188 after 48 hrs by broth microdilution method; assay type: functional; conditions: Trichosporon beigelii, 1188, 48 h
[21] = test system: Aspergillus fumigatus; test: Antifungal activity against Aspergillus fumigatus 231 after 24 hrs by broth microdilution method; assay type: functional; conditions: Aspergillus fumigatus, 231, 24 h
[22] = test system: Mycobacterium tuberculosis; test: Antimycobacterial activity against Mycobacterium tuberculosis H37Rv 331/88 after 14 days by micromethod; assay type: functional; conditions: H37Rv 331/88, 336 h; how it was run: as §1
[23] = test system: Staphylococcus aureus; test: Antibacterial activity against methicillin-resistant Staphylococcus aureus H5996/08 after 24 hrs by broth microdilution method; assay type: functional; conditions: H5996/08, 24 h; how it was run: as §2
[24] = test system: Pichia kudriavzevii; test: Antifungal activity against Candida krusei E28 after 24 hrs by broth microdilution method; assay type: functional; conditions: E28, 24 h
[25] = test system: Trichophyton mentagrophytes; test: Antifungal activity against Trichophyton mentagrophytes after 24 hrs by broth microdilution method; assay type: functional
[26] = test system: Trichophyton mentagrophytes; test: Antifungal activity against Trichophyton mentagrophytes after 48 hrs by broth microdilution method; assay type: functional
[27] = Selectivity index, ratio of IC50 for human PBMC to MIC for Mycobacterium tuberculosis H37Rv 331/88 after 14 days; assay type: functional
How it was run: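 SI = PBMC IC50 (MTT cytotoxicity) divided by the MIC against the named M. tuberculosis strain. MIC taken after 14 days of incubation at 37 °C by the micromethod.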

[28] = test system: Mycobacterium avium; test: Antimycobacterial activity against multidrug-resistant Mycobacterium avium 330/88 after 14 days by micromethod; assay type: functional; conditions: 330/88, 336 h; how it was run: as §1
[29] = test system: Staphylococcus epidermidis; test: Antibacterial activity against Staphylococcus epidermidis H6966/08 after 48 hrs by broth microdilution method; assay type: functional; conditions: H6966/08, 48 h; how it was run: as §2
[30] = test system: Klebsiella pneumoniae; test: Antibacterial activity against Klebsiella pneumoniae D11750/08 after 48 hrs by broth microdilution method; assay type: functional; conditions: D11750/08, 48 h; how it was run: as §2
[31] = test system: Mycobacterium kansasii; test: Antimycobacterial activity against Mycobacterium kansasii 235/80 after 14 days by micromethod; assay type: functional; conditions: 235/80, 336 h; how it was run: as §1
[32] = test system: Mycobacterium kansasii; test: Antimycobacterial activity against Mycobacterium kansasii 235/80 after 7 days by micromethod; assay type: functional; conditions: 235/80, 168 h; how it was run: as §1
[33] = test system: Aspergillus fumigatus; test: Antifungal activity against Aspergillus fumigatus 231 after 48 hrs by broth microdilution method; assay type: functional; conditions: Aspergillus fumigatus, 231, 48 h
[34] = test system: Nakaseomyces glabratus; test: Antifungal activity against Candida glabrata 20/I after 24 hrs by broth microdilution method; assay type: functional
[35] = test system: Mycobacterium kansasii; test: Antimycobacterial activity against Mycobacterium kansasii 6509/96 after 21 days by micromethod; assay type: functional; conditions: 6509/96, 504 h; how it was run: as §1
[36] = test system: Escherichia coli; test: Antibacterial activity against Escherichia coli CCM 4517 after 24 hrs by broth microdilution method; assay type: functional; conditions: CCM 4517, 24 h; how it was run: as §2
[37] = test system: Mycobacterium avium; test: Antimycobacterial activity against Mycobacterium avium; assay type: functional
[38] = test system: Lichtheimia corymbifera; test: Antifungal activity against Absidia corymbifera 272 after 24 hrs by broth microdilution method; assay type: functional; conditions: Lichtheimia corymbifera, 272, 24 h
[39] = test system: Staphylococcus aureus; test: Antibacterial activity against methicillin-resistant Staphylococcus aureus H5996/08 after 48 hrs by broth microdilution method; assay type: functional; conditions: H5996/08, 48 h; how it was run: as §2
[40] = test system: Enterococcus sp.; test: Antibacterial activity against Enterococcus sp. J14365/08 after 24 hrs by broth microdilution method; assay type: functional; conditions: J14365/08, 24 h; how it was run: as §2
[41] = test system: Mycobacterium kansasii; test: Antimycobacterial activity against Mycobacterium kansasii 6509/96 after 7 days by micromethod; assay type: functional; conditions: 6509/96, 168 h; how it was run: as §1
[42] = test system: Staphylococcus aureus; test: Antibacterial activity against Staphylococcus aureus CCM 4516/08 after 48 hrs by broth microdilution method; assay type: functional; conditions: CCM 4516/08, 48 h; how it was run: as §2
[43] = test system: Trichosporon beigelii; test: Antifungal activity against Trichosporon beigelii 1188 after 24 hrs by broth microdilution method; assay type: functional; conditions: Trichosporon beigelii, 1188, 24 h
[44] = test system: Escherichia coli; test: Antibacterial activity against Escherichia coli CCM 4517 after 48 hrs by broth microdilution method; assay type: functional; conditions: CCM 4517, 48 h; how it was run: as §2

Work on `CC(=O)N[C@@H](Cc1ccccc1)C(=O)Oc1ccc(Br)cc1C(=O)Nc1ccc(C(F)(F)F)cc1` yielded an MIC [1] of 0.5 µM (≈ 0.275 µg/mL), an MIC [2] of 31.2 µM (≈ 17.2 µg/mL) and an MIC [3] of 3.9 µM (≈ 2.14 µg/mL). It also gave an MIC [4] greater than 500 µM, an MIC [5] of 500 µM (≈ 275 µg/mL) and an MIC [6] of 125 µM (≈ 68.7 µg/mL). It also gave an IC50 [7] of 48.7 µM, an MIC [8] of 15.6 µM (≈ 8.58 µg/mL) and an MIC [9] of 2 µM (≈ 1.1 µg/mL). The MIC [10] was 125 µM (≈ 68.7 µg/mL), the logP [11] was 5.19 and the MIC [12] was 15.6 µM (≈ 8.58 µg/mL). For the same compound, the MIC [13] was 1 µM (≈ 0.549 µg/mL), the MIC [14] was 125 µM (≈ 68.7 µg/mL) and the MIC [15] was 250 µM (≈ 137 µg/mL). For the same compound, the MIC [16] was 1 µM (≈ 0.549 µg/mL), the MIC [17] was 500 µM (≈ 275 µg/mL) and the MIC [18] was 4 µM (≈ 2.2 µg/mL). The MIC [19] was 2 µM (≈ 1.1 µg/mL), the MIC [20] was 31.2 µM (≈ 17.2 µg/mL) and the MIC [21] was 15.6 µM (≈ 8.58 µg/mL). The MIC [22] was 0.25 µM (≈ 0.137 µg/mL), the MIC [23] was 7.81 µM (≈ 4.29 µg/mL) and the MIC [24] was 15.6 µM (≈ 8.58 µg/mL). For the same compound, the MIC [25] was 3.9 µM (≈ 2.14 µg/mL), the MIC [26] was 7.81 µM (≈ 4.29 µg/mL) and the “Selectivity Index” value [27] was 194.8. The MIC [28] was 4 µM (≈ 2.2 µg/mL), the MIC [29] was 62.5 µM (≈ 34.3 µg/mL) and the MIC [30] was greater than 500 µM. It also gave an MIC [31] of 2 µM (≈ 1.1 µg/mL), an MIC [32] of 0.5 µM (≈ 0.275 µg/mL) and an MIC [33] of 31.2 µM (≈ 17.2 µg/mL). It also gave an MIC [34] of 125 µM (≈ 68.7 µg/mL), an MIC [35] of 2 µM (≈ 1.1 µg/mL) and an MIC [36] of 250 µM (≈ 137 µg/mL). The MIC [37] was 1 µM (≈ 0.549 µg/mL), the MIC [38] was 7.81 µM (≈ 4.29 µg/mL) and the MIC [39] was 125 µM (≈ 68.7 µg/mL). It also gave an MIC [40] of 15.6 µM (≈ 8.58 µg/mL), an MIC [41] of 1 µM (≈ 0.549 µg/mL) and an MIC [42] of 31.2 µM (≈ 17.2 µg/mL). The MIC [43] was 15.6 µM (≈ 8.58 µg/mL) and the MIC [44] was 500 µM (≈ 275 µg/mL).
